Experimental data published in ChEMBL document CHEMBL3865800, “Design, synthesis and biological evaluation of 4-anilinoquinazoline derivatives as new c-myc G-quadruplex ligands” (Eur J Med Chem, 2016).
The source made the active and inactive calls. The calls are words filed in the database; no cut-off is given here.

What was measured:
[1] = Cytotoxicity against human HeLa cells assessed as reduction in cell viability after 48 hrs by MTT assay; format: functional, cell-based
[2] = Cytotoxicity against human Raji cells assessed as reduction in cell viability after 48 hrs by MTT assay; format: functional, cell-based
[3] = Binding affinity to F10T duplex DNA (unknown origin) assessed as change in melting temperature by FRET assay
Procedure, shortened: (§1)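 Fluorescence melting on real-time PCR instrument; 0.4 μM labelled oligonucleotide (FPu22T or duplex-forming F10T), ligand 2.0 μM, in 10 mM Tris-HCl pH 7.4 with 10 or 60 mM KCl; ex 470/em 530 nm at 1 °C steps over 37–99 °C, 30 s equilibration each; ΔTm = Tm(DNA+ligand) − Tm(DNA).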

[4] = Cytotoxicity against human CA46 cells assessed as reduction in cell viability after 48 hrs by MTT assay; format: functional, cell-based; settings: CA46, 48 h
[5] = Binding affinity to 5'-FPu22T-3'-labelled c-myc G-quadruplex DNA (unknown origin) assessed as change in melting temperature at 2 uM in presence ds26 DNA of by FRET assay
Procedure, shortened: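 FRET melting of 0.4 μM labelled FPu22T with ligand 2.0 μM, alone or with 10-fold (4 μM), 50-fold (20 μM) or 100-fold (40 μM) excess unlabelled duplex ds26 as competitor; Tris-HCl 10 mM pH 7.4 with 10 or 60 mM KCl; ex 470/em 530 nm read every 1 °C from 37–99 °C, 30 s hold; ΔTm = Tm(DNA+ligand) − Tm(DNA).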

[6] = Binding affinity to biotinylated double stranded DNA (unknown origin) after 240 secs by SPR assay
Procedure, shortened: (§2)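 SPR: biotinylated Pu22 and biotinylated duplex folded in 50 mM Tris-HCl pH 7.4, 150 mM KCl, 0.005% Tween20, captured (~1000 RU) on separate flow cells with a blank reference; ligand 0.0625–10 μM in running buffer, 240 s association then 240 s dissociation at 25 °C; equilibrium KD derived.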

[7] = Cytotoxicity against human A549 cells assessed as reduction in cell viability after 48 hrs by MTT assay; format: functional, cell-based; settings: A549, 48 h
[8] = Binding affinity to biotinylated 5'-Pu22-3'-labelled c-myc G-quadruplex DNA (unknown origin) after 240 secs by SPR assay; procedure, shortened: as §2
[9] = Cytotoxicity against mouse primary mesangial cells assessed as reduction in cell viability after 48 hrs by MTT assay; format: toxicity
[10] = Selectivity ratio of Kd for double stranded DNA (unknown origin) to Kd for biotinylated 5'-Pu22-3'-labelled c-myc G-quadruplex DNA
[11] = Binding affinity to 5'-FPu22T-3'-labelled c-myc G-quadruplex DNA (unknown origin) assessed as change in melting temperature by FRET assay; procedure, shortened: as §1
[12] = Drug uptake in human HeLa cells at 10 uM after 48 hrs
[13] = Binding affinity to 5'-Pu22-3' c-myc G-quadruplex DNA (unknown origin) assessed as induction of parallel c-myc G-quadruplex conformation at 2 equiv after 6 hrs in absence of KCl by CD-spectroscopic analysis
Procedure, shortened: (§3)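 Pu22 at 3 μM final in 10 mM Tris-HCl buffer with ligand at 2 equiv, with 100 mM KCl or without KCl; heated 95 °C 5 min, slowly cooled, held ≥6 h; CD spectra 230–330 nm, 1 mm quartz cell, 1 nm bandwidth and step, 0.5 s/point, average of two scans.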

[14] = Binding affinity to 5'-Pu22-3' c-myc G-quadruplex DNA (unknown origin) assessed as maintainance of parallel c-myc G-quadruplex conformation at 2 equiv after 6 hrs in presence of KCl by CD-spectroscopic analysis; procedure, shortened: as §3

Compound	ΔTm [3]	Activity [5]	Kd [6]	Kd [8]	Selectivity ratio [10]	ΔTm [11]	Drug uptake [12]	Activity [13]	Activity [14]	IC50 [1]	IC50 [2]	IC50 [4]	IC50 [7]	IC50 at 48 h [9]
CCN(CC)CCCCC(=O)Nc1ccc(Nc2nc(-c3ccccc3NC(=O)CCCCN(CC)CC)nc3ccccc23)cc1	0.4 °C	Active	> 10 µM	0.52 µM	> 19.2	13.1 °C	–	–	–	12.7 µM	12.6 µM	5.7 µM	> 50 µM	> 50 µM
CCN(CC)CCC(=O)Nc1ccc(Nc2nc(N(CC)CC)nc3ccccc23)cc1	0.2 °C	Active	> 10 µM	1.64 µM	> 6.1	12.2 °C	–	–	–	6.3 µM	5.1 µM	10.3 µM	6.1 µM	6.4 µM
CCN(CC)CC(=O)Nc1ccc(Nc2nc(N(CC)CC)nc3ccccc23)cc1	0.4 °C	–	> 10 µM	3.34 µM	> 3	10 °C	–	–	–	21 µM	13.5 µM	4.2 µM	20.8 µM	10.2 µM
CCN(CC)CCCNCCC(=O)Nc1ccc(Nc2nc(-c3ccccc3NC(=O)CCNCCCN(CC)CC)nc3ccccc23)cc1	3.6 °C	Active	6.21 µM	1.6 µM	3.9	26.6 °C	–	–	–	> 50 µM	> 50 µM	> 50 µM	> 50 µM	> 50 µM
CN1CCN(CCC(=O)Nc2ccc(Nc3nc(-c4ccccc4NC(=O)CCN4CCN(C)CC4)nc4ccccc34)cc2)CC1	0.3 °C	Active	–	0.4 µM	–	13.2 °C	–	Active	Active	20.1 µM	27.8 µM	19.5 µM	> 50 µM	> 50 µM
CCN(CC)CCCC(=O)Nc1ccc(Nc2nc(-c3ccccc3NC(=O)CCCN(CC)CC)nc3ccccc23)cc1	0.9 °C	Active	> 10 µM	0.54 µM	> 18.5	13.6 °C	–	–	–	32.5 µM	27.3 µM	21 µM	24.5 µM	> 50 µM
CCN(CC)CCC(=O)Nc1cc(Cl)ccc1-c1nc(NCCCN(C)C)c2ccccc2n1	3.7 °C	–	9.18 µM	0.49 µM	18.7	11.4 °C	–	–	–	–	–	–	–	–
CN(C)CCCNCCC(=O)Nc1ccc(Nc2nc(-c3ccccc3NC(=O)CCNCCCN(C)C)nc3ccccc23)cc1	3.7 °C	Active	5.89 µM	0.57 µM	10.3	21.8 °C	–	–	–	> 50 µM	> 50 µM	> 50 µM	> 50 µM	> 50 µM
O=C(CCCN1CCCC1)Nc1ccc(Nc2nc(-c3ccccc3NC(=O)CCCN3CCCC3)nc3ccccc23)cc1	0.8 °C	Active	> 10 µM	0.55 µM	> 18.2	12.6 °C	–	–	–	22.4 µM	31.6 µM	13.7 µM	27.2 µM	> 50 µM

Now those with a lower Kd [8], led by results:

ΔTm [3]	Activity [5]	Kd [6]	Kd [8]	Selectivity ratio [10]	ΔTm [11]	Drug uptake [12]	Activity [13]	Activity [14]	Compound	IC50 [1]	IC50 [2]	IC50 [4]	IC50 [7]	IC50 at 48 h [9]
0.9 °C	Active	> 10 µM	0.2 µM	> 50	14.2 °C	Active	Active	Active	O=C(CCN1CCCC1)Nc1ccc(Nc2nc(-c3ccccc3NC(=O)CCN3CCCC3)nc3ccccc23)cc1	7 µM	4 µM	7.2 µM	26.6 µM	23.3 µM
0.6 °C	Active	–	0.21 µM	–	18 °C	–	Active	Active	CCN(CC)CCNCCC(=O)Nc1ccc(Nc2nc(-c3ccccc3NC(=O)CCNCCN(CC)CC)nc3ccccc23)cc1	> 50 µM	> 50 µM	> 50 µM	> 50 µM	> 50 µM
0.6 °C	Active	> 10 µM	0.16 µM	> 62.5	13.3 °C	Active	Active	Active	O=C(CN1CCCC1)Nc1ccc(Nc2nc(-c3ccccc3NC(=O)CN3CCCC3)nc3ccccc23)cc1	2.9 µM	1.9 µM	1.8 µM	18.7 µM	16.5 µM
1.4 °C	Active	> 10 µM	0.22 µM	> 45.4	17.9 °C	–	Active	Active	O=C(CCN1CCCCC1)Nc1ccc(Nc2nc(-c3ccccc3NC(=O)CCN3CCCCC3)nc3ccccc23)cc1	7.4 µM	1.3 µM	4.5 µM	7.5 µM	6.3 µM
0.8 °C	Active	–	0.14 µM	–	19.4 °C	–	Active	Active	CN(C)CCNCCC(=O)Nc1ccc(Nc2nc(-c3ccccc3NC(=O)CCNCCN(C)C)nc3ccccc23)cc1	> 50 µM	> 50 µM	28.2 µM	> 50 µM	> 50 µM
